Experimental data from PubChem BioAssay AID504338 (NMMLSC, 2011).
Activity calls are given as the source filed them.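 How the source made its calls: active means GFP response vs DMSO above 150% with enough events counted; inconclusive means fewer than 70 events counted for a yeast strain; inactive means the rest.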

test: yeast TOR reporter LAP4-GFP retest – cell-based, third cherry pick, flow cytometry, confirmation (AID 504338);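 further: ratio to plate DMSO wells so 100% equals DMSO level rather than 0%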; settings: S. cerevisiae LAP4-GFP strain, 3 h, at 10 µM, active compounds read high
Procedure, shortened: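 Assay system – yeast LAP4-GFP strain · Buffer or medium – synthetic complete medium · Times – compound exposure for 3 h at 30 °C · Technique – flow cytometric GFP fluorescence · Evaluation – median GFP fluorescence as percent of plate DMSO-well average · Benchmarks – rapamycin 400 ng/mL as positive control, DMSO wells as reference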

| Compound | GFP response vs DMSO |
| --- | --- |
| COc1ccccc1Nc1nc(NCCO)nc(N)c1[N+](=O)[O-] | 104% (inactive) |
| CSc1nc(Nc2ccc(Cl)cc2)c(C#N)c(=O)[nH]1 | 106% (inactive) |
| O=C1c2ccccc2C(=O)c2c1cccc2N(CCO)CCO | 100% (inactive) |
| O=C(N/N=C/c1ccccc1F)c1cccc2ccccc12 | 104% (inactive) |
| O=C(Nc1ccccc1)ON=C1c2ccccc2-c2ccccc21 | 106% (inactive) |
| FC(F)Oc1cccc2cccnc12 | 101% (inactive) |
| CS(=O)(=O)c1nc(-c2ccc(F)cc2)cc(C(F)(F)F)n1 | 144% (inactive) |
| O=C(Nc1cccc2ccccc12)ON=C1CCCCC1 | 112% (inactive) |
| CCCC(=O)Nn1cnc2c(c1=O)C1(CCCC1)Cc1ccccc1-2 | 103% (inactive) |
| Cc1cc(C)c(NC(=O)CC(=O)c2ccccc2)c(Cl)c1 | 100% (inactive) |
| N#Cc1c(N)nc(N)nc1Nc1ccc(Br)cc1 | 104% (inactive) |
| CC(=O)NC(C)c1cc(Cl)c2cccnc2c1O (centres undefined) | 101% (inactive) |
| Cc1ccc2c(C)ccc(O)c2n1 | 101% (inactive) |
| COc1cccc2c(O)cc(=O)n(C)c12 | 104% (inactive) |
| Cc1ccc(C(=O)Nc2nc(-c3ccccn3)cs2)o1 | 103% (inactive) |
| Nc1nc(NCCOCCO)nc(Nc2cccc(F)c2)c1[N+](=O)[O-] | 104% (inactive) |
| OCCNc1ncnc2ccc(Br)cc12 | 98.6% (inactive) |
| Cc1ccc2c(Cl)cc(Cl)c(O)c2n1 | 193% (active) |
| Cn1c(NCCCO)nc2c(c1=O)C1(CCCCC1)Cc1ccccc1-2 | 104% (inactive) |
| O=C(Nc1ccccc1)O/N=C1\CCCCC1c1ccc([N+](=O)[O-])cc1[N+](=O)[O-] (centres undefined) | 106% (inactive) |

| Compound | GFP response vs DMSO |
| --- | --- |
| CNc1cccc2c1C(=O)c1ccccc1C2=O | 107% (inactive) |
| C[n+]1cccc2cccc([O-])c21 | 107% (inactive) |
| COc1ccccc1Nc1nc(NCCC(C)C)nc(N)c1[N+](=O)[O-] | 100% (inactive) |
| Oc1c(Br)cc(Br)c2cccnc12 | 257% (active) |
| COc1cccc2c(=O)c(C(=O)O)c[nH]c12 | 110% (inactive) |
| O=C(O)c1ccc2cccnc2c1O | 106% (inactive) |
| Nc1ncnc(Nc2cc(Cl)cc(Cl)c2)c1[N+](=O)[O-] | 101% (inactive) |
| O=C(Nc1ccccc1)O/N=C1/CCCc2occc21 | 107% (inactive) |
| C/C(=N\NC(=O)c1ccccc1)c1ccccc1F | 106% (inactive) |
| Cn1c(NCCO)nc2c(c1=O)C1(CCCCC1)Cc1ccccc1-2 | 104% (inactive) |
| CCc1c(C)nc2c(OC)cccc2c1Cl | 104% (inactive) |
| Oc1ccc(F)c2cccnc12 | 106% (inactive) |
| COc1ccccc1OCc1cc(C(=O)N2CCN(C)C(c3ccccc3)C2)no1 (centres undefined) | 106% (inactive) |
| COc1ccc(OC)c2c(C)cc(C)nc12 | 103% (inactive) |
| Cc1ccc(Nc2cc(=O)[nH]c(=O)[nH]2)cc1C | 104% (inactive) |
| CCC(C)Nc1nc(N)c([N+](=O)[O-])c(Nc2ccccc2OC)n1 (centres undefined) | 97.2% (inactive) |
| Oc1c(Cl)cc(Cl)c2cccnc12 | 188% (active) |
| CN(C)CCCNc1cc(O)c2ncccc2c1 | 110% (inactive) |
| Cc1ccc2nc(-c3ccc(NC(=O)c4cccnc4)cc3)oc2c1 | 103% (inactive) |
